# Data: PMC9308755 (Chemmedchem, 2022)
# Key:
# [1] = Human liver microsome stability; assay type: in vitro ADME; details: liver microsomes
# [2] = Human plasma protein binding; assay type: in vitro ADME
# [3] = Mouse plasma protein binding; assay type: in vitro ADME
# [4] = Mouse liver microsome stability; assay type: in vitro ADME; details: liver microsomes
# mouse TRPC5 = target: T1, mouse TRPC5 (Mus musculus, UniProt Q9QX29); experiment: Syncropatch automated patch clamp, inhibition of riluzole-induced TRPC5 currents; assay type: cell-based; details: for IC50: TRPC5 IC50, riluzole (30 μM)-induced TRPC5 current; for IC50 / TRPC5 activity (in words): Syncropatch
# T1 sequence (Q9QX29 1-975): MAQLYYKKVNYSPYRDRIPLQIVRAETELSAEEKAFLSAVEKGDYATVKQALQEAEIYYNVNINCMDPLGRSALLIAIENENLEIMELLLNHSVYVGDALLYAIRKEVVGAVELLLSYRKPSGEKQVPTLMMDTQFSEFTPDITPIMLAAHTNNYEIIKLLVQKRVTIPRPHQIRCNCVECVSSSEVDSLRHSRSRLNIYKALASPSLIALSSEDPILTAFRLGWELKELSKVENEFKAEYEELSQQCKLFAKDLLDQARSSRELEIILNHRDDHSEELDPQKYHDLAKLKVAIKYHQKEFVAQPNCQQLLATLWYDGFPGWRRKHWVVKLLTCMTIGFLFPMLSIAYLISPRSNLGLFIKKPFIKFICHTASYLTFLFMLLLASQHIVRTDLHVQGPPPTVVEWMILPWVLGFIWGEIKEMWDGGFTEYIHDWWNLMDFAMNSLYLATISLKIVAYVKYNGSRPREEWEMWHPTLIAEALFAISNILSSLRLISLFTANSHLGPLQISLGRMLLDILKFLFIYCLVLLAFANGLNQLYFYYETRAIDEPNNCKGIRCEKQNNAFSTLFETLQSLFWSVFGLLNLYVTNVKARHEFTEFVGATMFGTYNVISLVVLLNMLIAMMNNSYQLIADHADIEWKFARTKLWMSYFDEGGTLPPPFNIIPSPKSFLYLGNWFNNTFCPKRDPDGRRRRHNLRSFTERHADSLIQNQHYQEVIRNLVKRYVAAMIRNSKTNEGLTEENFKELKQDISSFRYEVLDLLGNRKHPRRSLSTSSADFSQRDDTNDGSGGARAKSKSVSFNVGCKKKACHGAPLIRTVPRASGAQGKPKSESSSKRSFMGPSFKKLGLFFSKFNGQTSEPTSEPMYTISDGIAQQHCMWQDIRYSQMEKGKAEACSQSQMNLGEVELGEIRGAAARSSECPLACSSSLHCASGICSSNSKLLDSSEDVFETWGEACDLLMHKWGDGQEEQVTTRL
# Summary of the method: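 Doxycycline-induced (0.5–1 μg/mL, 3 days) Flp-In T-REx-293 cells stably expressing mouse TRPC5, used in automated patch clamp. 200 ms ramps from −100 to +100 mV every 5–10 s. 30 μM riluzole activates currents and stays present with compound. Only cells with doubly-rectifying currents kept. % inhibition compares 3 ramps after vs before compound, normalized to a reference inhibitor at 3 μM. IC50 from three-parameter fit.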
# In vivo rat cassette PK = details: for Brain / Plasma: Rat cassette (0.25 mpk); for Brain: brain level for Kp; for Plasma: plasma level for Kp; for Kp / C0 / MRT inf / Vd / clearance / half-life / AUC: rat, intravenous; for Kp: brain/plasma, 0.25 mpk; for C0 / MRT inf / Vd / clearance / half-life: in vivo; for C0 / MRT inf / Vd / clearance / half-life / AUC: 0.25 mg/kg; for AUC: plasma
structure (smiles),measurement,setting,value
"c1ccc(Cn2c(N3CCCC3)nc3ccccc32)cc1 [7 c, 1‐Benzyl‐2‐(pyrrolidin‐1‐yl)‐1H‐benzo[d]imidazole]",CLint scaled,[1],164 mL/min/kg
same,hCLHEP,[1],17.9 mL/min/kg
same,fraction unbound,[2],0.044
same,fraction unbound,[3],0.036
same,CLint scaled,[4],530 mL/min/kg
same,mCLHEP,[4],77.0 mL/min/kg
same,IC50,mouse TRPC5,4300 ± 1630 nM
"CCCNc1nc2ccccc2n1Cc1ccccc1 [7 f, 1‐Benzyl‐N‐propyl‐1H‐benzo[d]imidazol‐2‐amine]",CLint scaled,[1],103 mL/min/kg
same,hCLHEP,[1],16.8 mL/min/kg
same,fraction unbound,[2],0.041
same,fraction unbound,[3],0.108
same,CLint scaled,[4],796 mL/min/kg
same,mCLHEP,[4],80.9 mL/min/kg
same,IC50,mouse TRPC5,720 ± 210 nM
"CC(C)CCNc1nc2ccccc2n1Cc1ccccc1 [7 g, 1‐Benzyl‐N‐isopentyl‐1H‐benzo[d]imidazol‐2‐amine]",IC50,mouse TRPC5,1300 ± 310 nM
"CN1CCC(N2CCN(c3nc4ccccc4n3Cc3ccccc3)CC2)CC1 [7 h, 1‐Benzyl‐2‐(4‐(1‐methylpiperidin‐4‐yl)piperazin‐1‐yl)‐1H‐benzo[d]imidazole]",TRPC5 activity (in words),mouse TRPC5,not productive
"c1ccc(Cn2c(N3CCC4(CC3)CNC4)nc3ccccc32)cc1 [7 i, 7‐(1‐Benzyl‐1H‐benzo[d]imidazol‐2‐yl)‐2,7‐diazaspiro[3.5]nonane]",TRPC5 activity (in words),mouse TRPC5,not productive
"c1ccc(Cn2c(CCN3CCCC3)nc3ccccc32)cc1 [7 j, 1‐Benzyl‐2‐(2‐(pyrrolidin‐1‐yl)ethyl)‐1H‐benzo[d]imidazole]",TRPC5 activity (in words),mouse TRPC5,moderate activity
"Fc1ccccc1Cn1c(N2CCCC2)nc2ccccc21 [9 a, 1‐(2‐Fluorobenzyl)‐2‐(pyrrolidin‐1‐yl)‐1H‐benzo[d]imidazole]",IC50,mouse TRPC5,2690 nM
"Fc1cccc(Cn2c(N3CCCC3)nc3ccccc32)c1 [9 b, 1‐(3‐Fluorobenzyl)‐2‐(pyrrolidin‐1‐yl)‐1H‐benzo[d]imidazole]",IC50,mouse TRPC5,1490 ± 310 nM
"Fc1ccc(Cn2c(N3CCCC3)nc3ccccc32)cc1 [9 c, 1‐(4‐Fluorobenzyl)‐2‐(pyrrolidin‐1‐yl)‐1H‐benzo[d]imidazole]",IC50,mouse TRPC5,590 ± 140 nM
"Clc1cccc(Cn2c(N3CCCC3)nc3ccccc32)c1 [9 d, 1‐(3‐Chlorobenzyl)‐2‐(pyrrolidin‐1‐yl)‐1H‐benzo[d]imidazole]",IC50,mouse TRPC5,720 ± 210 nM
"Clc1ccc(Cn2c(N3CCCC3)nc3ccccc32)cc1 [9 e, 1‐(4‐Chlorobenzyl)‐2‐(pyrrolidin‐1‐yl)‐1H‐benzo[d]imidazole]",CLint scaled,[1],278 mL/min/kg
same,hCLHEP,[1],18.7 mL/min/kg
same,fraction unbound,[2],0.013
same,fraction unbound,[3],0.013
same,CLint scaled,[4],4260 mL/min/kg
same,mCLHEP,[4],88.2 mL/min/kg
same,IC50,mouse TRPC5,440 ± 140 nM
"COc1ccc(Cn2c(N3CCCC3)nc3ccccc32)cc1 [9 f, 1‐(4‐Methoxybenzyl)‐2‐(pyrrolidin‐1‐yl)‐1H‐benzo[d]imidazole]",IC50,mouse TRPC5,1150 ± 250 nM
"COc1ccc(Cn2c(N3CCCC3)nc3ccccc32)cc1F [9 g, 1‐(3‐Fluoro‐4‐methoxybenzyl)‐2‐(pyrrolidin‐1‐yl)‐1H‐benzo[d]imidazole]",IC50,mouse TRPC5,1780 ± 430 nM
"Cc1ccc(Cn2c(N3CCCC3)nc3ccccc32)cc1 [9 k, 1‐(4‐Methylbenzyl)‐2‐(pyrrolidin‐1‐yl)‐1H‐benzo[d]imidazole]",IC50,mouse TRPC5,902 ± 340 nM
"Cc1cccc(Cn2c(N3CCCC3)nc3ccccc32)c1 [9 l, 1‐(3‐Methylbenzyl)‐2‐(pyrrolidin‐1‐yl)‐1H‐benzo[d]imidazole]",IC50,mouse TRPC5,1900 nM
"Fc1cc(Cl)ccc1Cn1c(N2CCCC2)nc2ccccc21 [9 n, 1‐(4‐Chloro‐2‐fluorobenzyl)‐2‐(pyrrolidin‐1‐yl)‐1H‐benzo[d]imidazole]",CLint scaled,[1],239 mL/min/kg
same,hCLHEP,[1],18.5 mL/min/kg
same,fraction unbound,[2],0.01
same,fraction unbound,[3],0.0217
same,CLint scaled,[4],3200 mL/min/kg
same,mCLHEP,[4],87.6 mL/min/kg
same,IC50,mouse TRPC5,840 ± 230 nM
"N#Cc1cc(Cn2c(N3CCCC3)nc3ccccc32)ccc1F [9 o, 2‐Fluoro‐5‐((2‐(pyrrolidin‐1‐yl)‐1H‐benzo[d]imidazol‐1‐yl)methyl)benzonitrile]",CLint scaled,[1],38.1 mL/min/kg
same,hCLHEP,[1],13.2 mL/min/kg
same,fraction unbound,[2],0.068
same,fraction unbound,[3],0.053
same,CLint scaled,[4],370 mL/min/kg
same,mCLHEP,[4],72.5 mL/min/kg
same,Brain,In vivo rat cassette PK,41.8
same,Plasma,In vivo rat cassette PK,69.7
same,Kp,In vivo rat cassette PK,0.6
same,C0,In vivo rat cassette PK,221 ng/mL
same,MRT inf,In vivo rat cassette PK,38.5 min
same,Vd,In vivo rat cassette PK,1.8 L/kg
same,clearance,In vivo rat cassette PK,61.3 mL/min/kg
same,half-life,In vivo rat cassette PK,38.4 min
same,AUC,In vivo rat cassette PK,262 ng·h/mL
same,IC50,mouse TRPC5,540 ± 230 nM
"Clc1ccc(Cn2c(N3CCCC3)nc3ccccc32)cn1 [9 t, 1‐((6‐Chloropyridin‐3‐yl)methyl)‐2‐(pyrrolidin‐1‐yl)‐1H‐benzo[d]imidazole]",IC50,mouse TRPC5,3110 ± 940 nM
same,inhibition at 3 µM,mouse TRPC5; read-out: % Inhibition @ 3 μM,127%
"O=C(c1ccccc1)n1c(N2CCCC2)nc2ccccc21 [9 u, Phenyl(2‐(pyrrolidin‐1‐yl)‐1H‐benzo[d]imidazol‐1‐yl)methanone]",TRPC5 activity (in words),mouse TRPC5,inactive
"O=S(=O)(c1ccccc1)n1c(N2CCCC2)nc2ccccc21 [9 v, 1‐(Phenylsulfonyl)‐2‐(pyrrolidin‐1‐yl)‐1H‐benzo[d]imidazole]",TRPC5 activity (in words),mouse TRPC5,inactive
"Cc1cc2nc(N3CCCC3)n(Cc3ccccc3)c2cc1C [14 b, 1‐Benzyl‐5,6‐dimethyl‐2‐(pyrrolidin‐1‐yl)‐1H‐benzo[d]imidazole]",TRPC5 activity (in words),mouse TRPC5,moderate activity
same,IC50,mouse TRPC5,12300 nM
"COc1ccc2c(c1)nc(N1CCCC1)n2Cc1ccccc1 [14 h, 1‐Benzyl‐5‐methoxy‐2‐(pyrrolidin‐1‐yl)‐1H‐benzo[d]imidazole]",IC50,mouse TRPC5,1150 ± 330 nM
"O=c1[nH]ncc(-c2ccc3c(c2)nc(N2CCCC2)n3Cc2ccccc2)c1Cl [14 n, 5‐(1‐Benzyl‐2‐(pyrrolidin‐1‐yl)‐1H‐benzo[d]imidazol‐5‐yl)‐4‐chloropyridazin‐3(2H)‐one]",TRPC5 activity (in words),mouse TRPC5,not as active as 1
same,IC50,mouse TRPC5,7550 ± 2520 nM
"CC1CCCCN1c1nc2ccccc2n1Cc1ccc(Cl)cc1 (stereo not shown) [16 a, 1‐(4‐Chlorobenzyl)‐2‐(2‐methylpiperidin‐1‐yl)‐1H‐benzo[d]imidazole]",TRPC5 activity (in words),mouse TRPC5,not active
"CC1CCN(c2nc3ccccc3n2Cc2ccc(Cl)cc2)CC1 [16 b, 1‐(4‐Chlorobenzyl)‐2‐(4‐methylpiperidin‐1‐yl)‐1H‐benzo[d]imidazole]",TRPC5 activity (in words),mouse TRPC5,not active
"O=S1(=O)CCN(c2nc3ccccc3n2Cc2ccc(Cl)cc2)CC1 [16 c, 4‐(1‐(4‐Chlorobenzyl)‐1H‐benzo[d]imidazol‐2‐yl)thiomorpholine‐1,1‐dioxide]",TRPC5 activity (in words),mouse TRPC5,not active
"C[C@@H]1CCCN1c1nc2ccccc2n1Cc1ccc(Cl)cc1 [16 e, (R)‐1‐(4‐Chlorobenzyl)‐2‐(2‐methylpyrrolidin‐1‐yl)‐1H‐benzo[d]imidazole]",IC50,mouse TRPC5,2890 ± 700 nM
"CCCNc1nc2ccccc2n1Cc1ccc(Cl)cc1 [16 f, 1‐(4‐Chlorobenzyl)‐N‐propyl‐1H‐benzo[d]imidazol‐2‐amine]",CLint scaled,[1],127 mL/min/kg
same,hCLHEP,[1],17.4 mL/min/kg
same,fraction unbound,[2],0.014
same,fraction unbound,[3],0.036
same,CLint scaled,[4],867 mL/min/kg
same,mCLHEP,[4],81.6 mL/min/kg
same,Brain,In vivo rat cassette PK,163
same,Plasma,In vivo rat cassette PK,77.5
same,Kp,In vivo rat cassette PK,2.1
same,C0,In vivo rat cassette PK,140 ng/mL
same,MRT inf,In vivo rat cassette PK,37.9 min
same,Vd,In vivo rat cassette PK,2.3 L/kg
same,clearance,In vivo rat cassette PK,57.8 mL/min/kg
same,half-life,In vivo rat cassette PK,43.3 min
same,AUC,In vivo rat cassette PK,291 ng·h/mL
same,IC50,mouse TRPC5,68 ± 106 nM
